# FLuc stim CS: affects firefly luciferase, flagging false hits in luciferase stimulation screens | activation factor at 10 µM | ATPlite luciferase biochemical, luminescence, 10 min; 0 = ATP-free wells, 1 = DMSO control | P08659 | 200,000 tested, under 10 active;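 active means luciferase activation factor, scaled between plate controls, of at least 2 with compound at 10 µM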
# Target sequence (P08659 whole entry, looked up): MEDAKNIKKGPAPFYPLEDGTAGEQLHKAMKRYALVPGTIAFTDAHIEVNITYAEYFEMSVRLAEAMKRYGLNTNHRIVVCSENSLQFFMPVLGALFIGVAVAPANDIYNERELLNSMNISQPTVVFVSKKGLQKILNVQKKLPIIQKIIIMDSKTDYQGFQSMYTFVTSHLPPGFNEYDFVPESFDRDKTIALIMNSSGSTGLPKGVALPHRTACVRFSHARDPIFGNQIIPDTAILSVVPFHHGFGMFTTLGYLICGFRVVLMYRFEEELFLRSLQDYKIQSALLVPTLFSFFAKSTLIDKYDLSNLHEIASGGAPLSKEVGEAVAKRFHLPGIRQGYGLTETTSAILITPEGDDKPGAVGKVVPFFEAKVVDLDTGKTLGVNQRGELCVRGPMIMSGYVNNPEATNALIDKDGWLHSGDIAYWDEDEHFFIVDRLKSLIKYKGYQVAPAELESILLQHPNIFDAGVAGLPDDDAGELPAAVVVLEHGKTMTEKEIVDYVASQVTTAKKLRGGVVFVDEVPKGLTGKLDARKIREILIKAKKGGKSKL
#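 Assay system: Luciferase/luciferin detection reagent, cell-free biochemical luciferase assay / Read-out: luciferase activation / Benchmarks: No-ATP low control, compound-free enzyme-plus-ATP high control / Medium: PBS buffer for ATP / Detection: luminescence measurement of luciferase light output / Schedule: 10 min at ambient temperature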
# C8 TRAIL sens: caspase-8 TRAIL sensitization; hit rate 1% among 360,000; inhibition (viability loss, TRAIL sensitization), % at 10 µM; NB7+C8 cells + TRAIL, ATPlite viability luminescence;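 active means compounds causing at least 50% loss of cell viability in the single-dose screen, relative to plate controls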
# HSP90 refold inh: inhibitors of HSP90 luciferase refolding in rabbit reticulocyte lysate. luciferase refolding luminescence, 3 h. inhibition, % at 5.6 µM. hit rate 0.91% among 290,000. AID 1789;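 active means inhibition above the screen-wide mean plus 3 SD, computed separately per campaign, cut at about 16% in these data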;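 further: 0% = DMSO wells and 100% = 60 µM geldanamycin wells; inhibitors lower the luminescence because luciferase stays unfolded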
# PPC-1+TRAIL kill: kills PPC-1 cancer cells in the presence of TRAIL. PPC-1 cells + TRAIL, ATPLite viability luminescence. cell killing (% activity), % at 4 µM or 5 µM. hit rate 0.41% among 220,000. AID 1443;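 active means cell killing above 50% in the first pass at 4 µM, then a duplicate retest at 5 µM averaging 50% or more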;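 further: plate controls were cells with TRAIL plus DMSO for no effect and medium-only wells lacking cells for full effect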
# FLuc inh counter: Photinus pyralis luciferase inhibition counter-screen; P08659; ATPLite firefly luciferase biochemical luminescence, 10 min; inhibition, % at 10 µM; hit rate 1.5% among 200,000;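 active means inhibition above about 50% when tested at 10 µM, limit read from the data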
# HSP90 confirm: confirmation of HSP90 inhibitors. rabbit reticulocyte lysate, luciferase refolding luminescence, 3 h. shares compounds with HSP90 refold inh. inhibition, % at 5.9 µM. AID 1846. hit rate 64% among 2,300; in the data active means inhibition above about 18%;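 further: 0% = vehicle wells and 100% = reference inhibitor wells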
# luciferase ctr: blocks native firefly luciferase in HSP90 counter-screen. shares compounds with HSP90 refold inh. purified native firefly luciferase, luminescence. inhibition, % at 5.9 µM. hit rate 48% among 2,300. AID 1847;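 active means inhibition above the mean inhibition of all tested sample wells plus 3 SD, cut at about 10% in these data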;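 further: 0% = DMSO with luciferase and 100% = wells lacking luciferase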
# Active calls of the source: *; nt = no result given. In the library only some 2% were active in any assay of this set; here they are far more common.
SMILES,FLuc stim CS,C8 TRAIL sens,HSP90 refold inh,PPC-1+TRAIL kill,FLuc inh counter,HSP90 confirm,luciferase ctr
COc1ccc(N/C=C/C(=O)c2ccccc2)cc1,nt,71*,54*,nt,nt,88*,81*
O=C(Nc1ccc(F)c(Cl)c1)c1ccc2sc([C@H]3C[C@H](O)[C@@H](CO)O3)nc2c1,nt,21,nt,nt,nt,nt,nt
O=C(O)c1ccc(S(=O)(=O)/N=C2\C=C(Nc3ccccc3F)C(=O)c3ccccc32)cc1,nt,50,92*,nt,nt,94*,-15
O=C(NCc1ccccc1)C(c1ccc(C(F)(F)F)cc1)N1CCN(CCN2CCOCC2)CC1 (stereo unspecified),nt,8,nt,nt,nt,nt,nt
Cc1ccc(C)c(OCc2nc(-c3cccnc3)no2)c1,1,19,0,8,-1,nt,nt
CCC(C)c1ccc(NC(=O)c2cccs2)cc1 (stereo unspecified),0.3,60*,17*,25,75*,24*,6
COc1cccc(Nc2nc(-c3sc(NC(=O)c4ccccc4)nc3C)cs2)c1,1.1,13,45*,31,-7,12,-24
COc1ccc2cnn(CCOc3ccccc3)c(=O)c2c1OC,0.8,10,21*,4,21,32*,20*
CC1CCN(C2=NC(=O)/C(=C/c3ccccc3F)S2)CC1,nt,14,23*,nt,nt,35*,14*
CCCC[C@@H]1CNC(=O)C(=O)N1CCc1cccc(F)c1,nt,-4,nt,nt,nt,nt,nt
Cc1cccc(N(Cc2ccccc2)C(=O)CN2C(=O)NC3(CCCC3)C2=O)c1,nt,-8,nt,nt,nt,nt,nt
COc1cc(C(=O)OCC(=O)Nc2ccccc2C(=O)NC2CC2)c([N+](=O)[O-])cc1OC,nt,-15,nt,nt,nt,nt,nt
O=C(C(=O)c1cccnc1)c1cccnc1,nt,-3,20*,16,nt,-2,-7
COc1cc(C2Nc3ccccc3C(=O)N2c2ccc3c(c2)OCCO3)ccc1OCC(C)C (stereo unspecified),0.9,55*,45*,27,10,4,-10
CCOC(=O)CNC(=O)c1sc(NC(=O)c2ccccc2F)nc1C,0.8,-5,70*,23,16,74*,12*
O=C(Oc1cccc(C(=S)N2CCOCC2)c1)c1cc([N+](=O)[O-])cc([N+](=O)[O-])c1,1.1,-2,3,29,-9,nt,nt
CCC(C)[C@H](NC(=O)[C@@H]1CSC2c3ccccc3C(=O)N21)C(=O)NCc1ccncc1 (stereo partly specified),nt,-4,-2,nt,nt,nt,nt
CC(C)(C)c1ccc(OCC(=O)Nc2cccc(S(=O)(=O)NC3=NCCCCC3)c2)cc1,nt,6,nt,nt,nt,nt,nt
CS(=O)(=O)c1ccc(-c2cn3cc(C(=O)O)ccc3n2)cc1,0.6,16,63*,24,42,75*,3
COC(=O)c1ccc2nc(-c3cccc(Cl)c3)c(Cc3cccc(F)c3)n2c1,nt,9,nt,nt,nt,nt,nt
CCOC(=O)CC1(NC(=O)C2CCC(=O)N(CCc3ccccc3)C2)CCCCC1 (stereo unspecified),nt,13,-3,nt,nt,nt,nt
CCc1ccccc1N(CC(=O)N1CCCC1)S(C)(=O)=O,nt,2,22*,nt,nt,-3,-2
CC(C)c1ccc(N(CC(=O)NCc2cccnc2)S(=O)(=O)c2ccccc2)cc1,nt,-1,27*,nt,nt,1,-3
Cc1c(/C(O)=C2\C(=O)C(=O)N(CCN(C)C)C2c2cccs2)cnn1-c1ccccc1 (stereo unspecified),1,-3,40*,nt,-2,10,-3
O=C(NCc1ccco1)C1CCCN(S(=O)(=O)Cc2ccccc2)C1 (stereo unspecified),1,0,49*,30,-1,-2,-8
SMILES,FLuc stim CS,C8 TRAIL sens,HSP90 refold inh,PPC-1+TRAIL kill,FLuc inh counter,HSP90 confirm,luciferase ctr
Nc1cc(=O)[nH]c(SCC(=O)NNC(=O)Cc2ccccc2)n1,1,-1,23*,14,0,3,0
C[C@H]1CN([C@@H](C)CO)C(=O)CCCn2nncc2CO[C@H]1CN(C)S(=O)(=O)c1ccc(Oc2ccccc2)nc1,nt,-5,nt,nt,nt,nt,nt
Cc1cccn2cc(-c3c[nH]c4ccccc34)nc12,0.8,6,3,10,16,nt,nt
O=C(NCCc1cccc(Cl)c1)c1ccc2c(c1)OCO2,nt,57*,20*,nt,nt,40*,29*
COc1ccc(C(NC(=O)C2CCN(CCOc3ccc(Cl)cc3Cl)CC2)c2ccccn2)cc1 (stereo unspecified),nt,-6,nt,nt,nt,nt,nt
Cc1ccc(-c2cc(NC(=O)CCl)n(-c3ccccc3)n2)cc1,1,45,3,36,1,nt,nt
CCc1nnc(N/N=C/c2ccc(-c3ccc([N+](=O)[O-])cc3)o2)n1N,1,-5,36*,32,3,-3,-6
O=C(COc1ccc2c(c1)oc(=O)c1ccccc12)NCCCN1CCOCC1,nt,-3,2,nt,nt,nt,nt
CC1(C)Oc2ccc(NC(=O)C3COc4ccccc4O3)cc2O1 (stereo unspecified),0.6,33,27*,8,41,49*,44*
C(=C\c1ccccc1)/C=N/Nc1nncc(-c2ccccc2)n1,1,nt,-3,22,1,nt,nt
Nn1cnnc1SCC(=O)Nc1ccc(C2CCCCC2)cc1,0.8,0,0,27,16,nt,nt
COC(=O)/C=C/c1ccc(OC(=O)c2ccncc2)cc1,1,-8,-2,-4,2,nt,nt
Cc1ccc(C(=O)c2cc3ccccc3o2)cc1C,0.7,11,-8,6,28,nt,nt
CCOc1cc(/C=C2/C(=O)N(c3ccccc3)N=C2C)ccc1OC(=O)c1ccco1,1.1,-11,27*,5,-6,-8,4
Cc1sc2ncnc(SCC(=O)c3ccc(O)cc3O)c2c1C,nt,-3,19*,17,nt,-10,-11
CC(=O)c1c(C)[nH]c(C(=O)OCCOc2ccccc2)c1C,0.7,17,34*,24,30,55*,57*
CCOc1ccc(N(CC(=O)N2CCCCCC2)S(=O)(=O)c2ccc(F)cc2)cc1,nt,-8,35*,nt,nt,-4,-7
Cc1cc(C)nc(Nc2nc3ccccc3s2)n1,0.9,6,-2,4,8,nt,nt
O=C(CSc1nc2ccccc2s1)N/N=C/c1ccccc1C(=O)O,nt,-4,18*,10,nt,8,8
O=C(NCCCN1CCCC1=O)c1nnc(Cc2c(F)cccc2Cl)o1,1,-11,3,5,-2,nt,nt
O=C(c1ccc(N2CCOCC2)cc1)c1cccs1,0.3,37,18*,24,66*,42*,21*
C=CCN1C(=O)/C(=C/c2ccsc2)SC1=S,1,-9,2,16,2,nt,nt
COc1cccc(NC(=O)N2CCc3ccccc3C2)c1,nt,11,21*,nt,nt,3,-15
CN(C)c1ccc(N=Nc2cccc(F)c2)cc1,nt,39,39*,nt,nt,47*,41*

# Screening data deposited in PubChem BioAssay by several laboratories.
